Measurements published in ChEMBL document CHEMBL1157729, “Structure-activity relationship and mechanism of action studies of manzamine analogues for the control of neuroinflammation and cerebral infections” (J Med Chem, 2010).
Values after ≈ are worked out from the molar mass of the structure shown. Active and inactive are the calls of the source. No cut-off for these calls is given here.

How the values were obtained:
Plasmodium falciparum [1] = assay: Antiplasmodial activity against chloroquine-sensitive Plasmodium falciparum D6 after 72 hrs by LDH assay; format: functional, organism-based; conditions: Plasmodium falciparum, D6, 72 h; read-out: IC50
Plasmodium falciparum [2] = assay: Antiplasmodial activity against chloroquine-resistant Plasmodium falciparum W2 after 72 hrs by LDH assay; format: functional, organism-based; conditions: Plasmodium falciparum, W2, 72 h; read-out: IC50
[3] = test system: Mycobacterium tuberculosis; assay: Antimycobacterial activity against Mycobacterium tuberculosis H37Rv; format: functional, organism-based
Candida albicans = assay: Antifungal activity against Candida albicans ATCC 90028; format: functional, organism-based
Procedure, shortened: (§1)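 Broth microdilution per modified CLSI method; samples serially diluted in 20% DMSO/saline, tested in duplicate; inocula set by OD630 of suspensions in incubation broth; growth read at 630 nm before and after incubation; amphotericin B drug control.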

Cryptococcus neoformans = assay: Antifungal activity against Cryptococcus neoformans ATCC 90113; format: functional, organism-based; procedure, shortened: as §1
[4] = test system: Mycobacterium intracellulare; assay: Antimycobacterial activity against Mycobacterium intracellular ATCC 23068; format: functional, organism-based
Procedure, shortened: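 Modified Franzblau method; samples serially diluted in 20% DMSO/saline, tested in duplicate; inoculum set by OD630; fluorescence read at 544ex/590em before and after incubation; ciprofloxacin drug control.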

[5] = (§2) Antineuroinflammatory activity in LPS-stimulated rat neonatal microglia assessed as inhibition of PMA-induced superoxide anion production preincubated 15 mins prior to PMA challenge measured after 70 mins; format: functional, cell-based
Microglia [6] = assay: as §2; format: functional, cell-based
[7] = (§3) Antineuroinflammatory activity in LPS-stimulated rat neonatal microglia assessed as inhibition of PMA-induced TXB2 production preincubated 15 mins prior to PMA challenge measured after 70 mins; format: functional, cell-based
Microglia [8] = assay: as §3; format: functional, cell-based
[9] = Antineuroinflammatory activity in LPS-stimulated rat neonatal microglia assessed as drug level causing 50% PMA-induced LDH release preincubated 15 mins prior to PMA challenge measured after 70 mins; format: functional
Procedure, shortened: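 Neonatal rat microglia (2 × 10^5/well) primed with E. coli LPS 0.3 ng/mL for 17 h at 35.9 °C, washed with HBSS, given compound (0.01–10 μM) or DMSO 15 min, then PMA 1 μM; LDH read spectrophotometrically after 70 min; LDH50 relative to Triton X-100 (0.1%) release; duplicates.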

Plasmodium berghei [10] = assay: Antiplasmodial activity against Plasmodium berghei NK65 infected in Swiss Webster mice (Mus musculus) assessed as inhibition of parasitaemia at 200 mg/kg, perorally administered 1 day after infection measured after 5 days post infection; format: functional; set-up: Activity: scale not given: the % may be the effect or the level left; conditions: route oral
Procedure, shortened: (§4)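 Male Swiss Webster mice (18-20 g, ≥5/group) inoculated i.p. with 2×10^7 P. berghei NK-65 parasitized RBC, given a single oral dose (100 μl, SSV or dilute HCl vehicle); parasitemia by Giemsa-stained tail blood smears days 5–28; activity as % decrease versus untreated controls on day 5.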

Plasmodium berghei [11] = assay: Antiplasmodial activity against Plasmodium berghei NK65 infected in Swiss Webster mice (Mus musculus) assessed as average parasitaemia at 200 mg/kg, perorally administered 1 day after infection measured after 5 days post infection; format: functional; conditions: route oral
Procedure, shortened: (§5)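 Male Swiss Webster mice (18-20 g), at least 5 per group, were inoculated ip with 2×10^7 P. berghei NK-65-parasitized red cells from a donor mouse and given a single oral dose (100 μl). Stock was made in SSV or 0.1 M HCl and diluted in SSV or 0.01 M HCl. Parasitemia was read from Giemsa-stained tail blood smears from day 5 to day 28. Cure meant no parasitemia through day 28.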

Plasmodium berghei [12] = assay: Antiplasmodial activity against Plasmodium berghei NK65 infected in Swiss Webster mice (Mus musculus) assessed as average parasitaemia at 200 mg/kg, perorally administered 1 day after infection measured after 14 days post infection; format: functional; conditions: route oral; procedure, shortened: as §5
Plasmodium berghei [13] = assay: Antiplasmodial activity against Plasmodium berghei NK65 infected in Swiss Webster mice (Mus musculus) assessed as average parasitaemia at 200 mg/kg, perorally administered 1 day after infection measured after 21 days post infection; format: functional; conditions: route oral; procedure, shortened: as §5
Plasmodium berghei [14] = assay: Antiplasmodial activity against Plasmodium berghei NK65 infected in Swiss Webster mice (Mus musculus) assessed as average parasitaemia at 200 mg/kg, perorally administered 1 day after infection measured after 28 days post infection; format: functional; conditions: route oral; procedure, shortened: as §4
Plasmodium berghei [15] = assay: Antiplasmodial activity against Plasmodium berghei NK65 infected in Swiss Webster mice (Mus musculus) assessed as parasitaemia cure at 200 mg/kg, perorally administered 1 day after infection measured after 28 days post infection; format: functional; conditions: route oral; procedure, shortened: as §5
MDCK = assay: Apparent permeability across apical to basolateral side of MDCK cells expressing MDR; format: ADME, cell-based, Canis lupus familiaris; conditions: dog
Procedure, shortened: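 MDR-MDCK cells (passage 12-40) seeded at 75,000 cells/cm2 and grown 8 days on Transwell inserts to a monolayer. Bidirectional transport over 2 h in HBSS pH 7.4 with test substance at 50 μM and caffeine (5 μM) as standard. Donor and receiver samples quantified by LC-MS. Cumulative amount transported plotted against time to derive apparent permeability.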

Vero = assay: Cytotoxicity against african green monkey Vero cells up to 4.6 ug/mL after 48 hrs by neutral red assay; format: cell-based; conditions: chlorocebus sabaeus
Procedure, shortened: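 Vero cells were seeded at 25,000 cells/well and incubated for 24 h, then exposed to serially diluted samples for 48 h. Viable cells were counted by Neutral Red assay, with doxorubicin as positive control. IC50 was taken from dose-response curves.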

[16] = Cytotoxicity against LPS-stimulated rat neonatal microglia assessed as LDH release
Procedure, shortened: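 Rat neonatal microglia (2×10^5/well) primed with E. coli LPS (0.3 ng/mL) for 17 h at 35.9 °C. Washed into HBSS, given compound (0.01-10 μM) or DMSO for 15 min, then PMA (1 μM) for 70 min, in duplicate. LDH release read spectrophotometrically. LDH50 is the concentration giving 50% of the LDH release seen with 0.1% Triton X-100.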

Plasmodium berghei [17] = assay: Antiplasmodial activity against Plasmodium berghei NK65 infected in Swiss Webster mice (Mus musculus) assessed as average parasitaemia at 200 mg/kg, perorally administered 1 day after infection measured after 10 days post infection; format: functional; conditions: route oral; procedure, shortened: as §4

Compound	IC50 (Plasmodium falciparum [1])	IC50 (Plasmodium falciparum [2])	IC50 (Candida albicans)	IC50 (Cryptococcus neoformans)	IC50 [4]	IC50 [5]	IC50 [7]	Activity [9]	Activity (Plasmodium berghei [10])	Activity (Plasmodium berghei [11])	Activity (Plasmodium berghei [12])	Activity (Plasmodium berghei [13])	Activity (Plasmodium berghei [15])	also measured
Oc1cccc2c1[nH]c1c(C3=C[C@@]4(O)CCCCCCCCN5CC[C@@H]3[C@]3(C[C@@H]6CCCCCCN6[C@H]34)C5)nccc12 [15,16,32,33-TETRAHYDRO-8-HYDROXYMANZAMINE A]	0.09 µg/mL (≈ 0.158 µM)	0.62 µg/mL (≈ 1.09 µM)	6 µg/mL (≈ 10.5 µM)	1.5 µg/mL (≈ 2.64 µM)	0.1 µg/mL (≈ 0.176 µM)	> 10 µM	1.97 µM	>10 µM	–	–	–	–	–	MIC [3]: 24 µg/mL (≈ 42.2 µM); Activity (Microglia [6]): inactive; Activity (Microglia [8]): inactive
CCN(CC)CCCC(C)Nc1ccnc2cc(Cl)ccc12 (centres undefined) [CHLOROQUINE]	–	–	–	–	–	–	–	–	100%	0%	0.2%	4%	80%	Activity (Plasmodium berghei [14]): 8%
Cl.O[C@]12C=C(c3nccc4c3[nH]c3ccccc34)[C@@H]3CCN(CCCC/C=C\CC1)C[C@@]31C[C@@H]3/C=C\CCCCN3[C@H]12 [MANZAMINE A HCL]	–	–	–	–	–	–	–	–	–	–	–	–	–	Papp (MDCK): 1.9 ×10⁻⁶ cm/s
O[C@]12C=C(C3NCCc4c3[nH]c3ccccc43)[C@@H]3CCN(CCCC/C=C\CC1)C[C@@]31C[C@@H]3/C=C\CCCCN3[C@H]12 (some centres undefined) [MANZAMINE D]	0.09 µg/mL (≈ 0.163 µM)	0.088 µg/mL (≈ 0.159 µM)	15 µg/mL (≈ 27.1 µM)	0.8 µg/mL (≈ 1.45 µM)	0.1 µg/mL (≈ 0.181 µM)	2.45 µM	2.1 µM	1 µM	–	–	–	–	–	Activity (Vero): Non-toxic; Activity [16]: Toxic
C=C[C@H]1CN2CC[C@H]1C[C@H]2[C@H](O)c1ccnc2ccc(OC)cc12 [QUININE]	–	–	–	–	–	–	–	–	26%	7.3%	32%	45%	0%	Activity (Plasmodium berghei [17]): 14%
